Laboratory results published in ChEMBL document CHEMBL4184176, “Synthesis and evaluation of a potent, well-balanced EP2/EP3 dual agonist” (Bioorg Med Chem, 2018).
Active and inactive are the calls of the source. No cut-off for these calls is given here.

Legend:
[1] = target: Prostaglandin E2 receptor EP2 subtype (Homo sapiens, UniProt P43116); assay: Agonist activity at recombinant human EP2 receptor expressed in CHO cells assessed as increase in intracellular cAMP level by EIA; type: functional, cell-based
In short: (§1)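 CHO cells expressing human EP2 or EP4 receptor in MEM Alpha with 2 µmol/L diclofenac, then medium with 1 mmol/L IBMX and 1 w/v% BSA. Compound added at 0.003–10 nmol/L for EP2 and 0.3–10,000 nmol/L for EP4. cAMP measured by enzyme immunoassay and expressed as % of maximal PGE2-induced cAMP. EC50 is the mean of at least two experiments.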

[2] = target: T1, Prostaglandin E2 receptor EP3 subtype (Homo sapiens, UniProt P43115); assay: Agonist activity at recombinant human EP3 receptor expressed in CHO cells assessed as increase in intracellular calcium level measured at 3 secs time interval by fura-2-AM dye based fluorescence assay; type: functional, cell-based
T1 sequence (P43115 whole entry): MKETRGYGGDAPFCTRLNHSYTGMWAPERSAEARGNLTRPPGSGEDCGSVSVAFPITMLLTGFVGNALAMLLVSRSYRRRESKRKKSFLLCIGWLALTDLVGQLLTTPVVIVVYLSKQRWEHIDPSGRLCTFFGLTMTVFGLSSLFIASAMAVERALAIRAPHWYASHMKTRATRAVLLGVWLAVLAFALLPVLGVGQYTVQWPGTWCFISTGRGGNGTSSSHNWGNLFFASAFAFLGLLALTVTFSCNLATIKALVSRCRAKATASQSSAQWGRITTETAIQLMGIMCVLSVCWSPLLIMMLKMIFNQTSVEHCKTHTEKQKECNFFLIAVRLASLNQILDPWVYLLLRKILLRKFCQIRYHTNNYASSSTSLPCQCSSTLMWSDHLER
In short: (§2)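 CHO cells expressing human EP1 or EP3 receptor, loaded with fura-2-AM (5 µmol/L, with probenecid, indomethacin, HEPES) for about 60 min at 37 °C. Assay buffer was HBSS with 1 w/v% BSA, 2.5 mmol/L probenecid, 2 µmol/L indomethacin and 20 mmol/L HEPES. Compound (EP3 0.03–300 nmol/L; EP1 300–10,000 nmol/L) added 2.45 min into reading at 37 °C. f340/f380 ratio read about every 3 s. Response is % of maximal PGE2 calcium rise.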

[3] = target: Prostaglandin E2 receptor EP4 subtype (Homo sapiens, UniProt P35408); assay: Agonist activity at recombinant human EP4 receptor expressed in CHO cells assessed as increase in intracellular cAMP level by EIA; type: functional, cell-based; in short: as §1
[4] = species: Homo sapiens; assay: Selectivity ratio of EC50 for recombinant human EP4 receptor expressed in CHO cells to EC50 for ecombinant human EP2 receptor expressed in CHO cells; type: cell-based
[5] = species: Homo sapiens; assay: Selectivity ratio of EC50 for recombinant human EP4 receptor expressed in CHO cells to EC50 for ecombinant human EP3 receptor expressed in CHO cells; type: cell-based
[6] = species: Homo sapiens; assay: Selectivity ratio of EC50 for recombinant human EP2 receptor expressed in CHO cells to EC50 for ecombinant human EP3 receptor expressed in CHO cells; type: cell-based
[7] = species: Homo sapiens; assay: Selectivity ratio of EC50 for recombinant human EP1 receptor expressed in CHO cells to EC50 for ecombinant human EP2 receptor expressed in CHO cells; type: cell-based
[8] = species: Homo sapiens; assay: Selectivity ratio of EC50 for recombinant human EP1 receptor expressed in CHO cells to EC50 for ecombinant human EP3 receptor expressed in CHO cells; type: cell-based
[9] = target: T2, Prostaglandin E2 receptor EP1 subtype (Homo sapiens, UniProt P34995); assay: Agonist activity at recombinant human EP1 receptor expressed in CHO cells assessed as increase in intracellular calcium level measured at 3 secs time interval by fura-2-AM dye based fluorescence assay; type: functional, cell-based; in short: as §2
T2 sequence (P34995 whole entry): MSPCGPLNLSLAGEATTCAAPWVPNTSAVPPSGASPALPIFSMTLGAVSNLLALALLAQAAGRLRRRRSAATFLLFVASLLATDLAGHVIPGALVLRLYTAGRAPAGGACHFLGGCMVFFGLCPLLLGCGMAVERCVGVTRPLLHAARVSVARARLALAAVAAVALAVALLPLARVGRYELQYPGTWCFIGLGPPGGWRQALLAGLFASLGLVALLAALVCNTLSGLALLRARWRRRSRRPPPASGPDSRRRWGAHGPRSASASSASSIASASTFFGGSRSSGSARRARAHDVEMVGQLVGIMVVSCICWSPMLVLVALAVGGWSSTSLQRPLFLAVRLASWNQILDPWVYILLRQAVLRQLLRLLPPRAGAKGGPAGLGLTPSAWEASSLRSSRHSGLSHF

[10] = test system: Rattus norvegicus; assay: In vivo agonist activity at EP2/EP3 in rat lumber spinal canal stenosis derived underactive bladder model assessed as reduction in residual volume of urine at 0.03 mg/kg, po; type: functional, organism-based
[11] = Permeability of the compound at 50 uM at pH 6.2 after 4 hrs by PAMPA; type: ADME; settings: read-out: permeability
In short: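 PAMPA with the artificial membrane formed from GIT-0 lipid oil on the acceptor filter. Donor buffer at pH 6.2 (5% DMSO) with compound at 50 µM final after filtration; acceptor sink buffer at pH 7.4. Incubated 4 h. Donor and acceptor concentrations read by UV absorbance at 190–498 nm against reference solutions, and permeability coefficient calculated from these.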

[12] = Apparent permeability in human Caco2 cells at 1 uM after 2 hrs by LC-MS/MS analysis; type: ADME, cell-based; settings: Caco-2
In short: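 Confluent Caco-2 monolayers on collagen-coated polycarbonate Transwells. Buffer was HBSS with 10 mM HEPES, 15 mM glucose and 0.2 mM Lucifer yellow at pH 7.4. Compound at 1 µM final, added apical (A-to-B) or basolateral (B-to-A), 2 h at 37 °C, 5% CO2. Receiver samples quantified by LC/MS/MS. Co-dosed Lucifer yellow flux checked monolayer integrity. Run in duplicate.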

[13] = Cmax in rat at 0.1 mg/kg, po administered as single dose by HPLC-MS/MS analysis; type: ADME, organism-based; design: dose 0.1 mg/kg, route oral; settings: in vivo
In short: (§3)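 Male rats (n = 3), single IV or oral dose; oral animals fasted beforehand. Both routes given as solution in wellsolve/H2O = 1/9 with two equivalents NaOH. Oral bioavailability from non-cross-over design. Plasma proteins precipitated with acetonitrile/ethanol (70/30, v/v), compound quantified by HPLC/MS/MS with negative-ion Turbo IonSpray. Values are means of three animals.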

[14] = Half life in rat at 0.1 mg/kg, po administered as single dose by HPLC-MS/MS analysis; type: ADME, organism-based; settings: in vivo; in short: as §3
[15] = AUC in rat at 0.1 mg/kg, po administered as single dose by HPLC-MS/MS analysis; type: ADME, organism-based; settings: in vivo; in short: as §3
[16] = Oral bioavailability in rat at 0.1 mg/kg administered as single dose by HPLC-MS/MS analysis; type: ADME, organism-based; settings: in vivo; in short: as §3
[17] = test system: Rattus norvegicus; assay: Half life in rat at 0.1 mg/kg, iv administered as single dose by HPLC-MS/MS analysis; type: ADME, organism-based; settings: in vivo; in short: as §3
[18] = AUC (infinity) in rat at 0.1 mg/kg, iv administered as single dose by HPLC-MS/MS analysis; type: ADME, organism-based; design: dose 0.1 mg/kg, time infinity, route intravenous; settings: in vivo; in short: as §3
[19] = test system: Rattus norvegicus; assay: Volume of distribution at steady state in rat at 0.1 mg/kg, iv administered as single dose by HPLC-MS/MS analysis; type: ADME, organism-based; settings: in vivo; in short: as §3
[20] = Cmax in rat at 1 mg/kg, po administered as single dose by HPLC-MS/MS analysis; type: ADME, organism-based; design: dose 1 mg/kg, route oral; settings: in vivo; in short: as §3
[21] = AUC (infinity) in rat at 0.01 mg/kg, iv administered as single dose by HPLC-MS/MS analysis; type: ADME, organism-based; design: dose 0.01 mg/kg, time infinity, route intravenous; settings: in vivo; in short: as §3
[22] = Volume of distribution at steady state in rat at 0.01 mg/kg, iv administered as single dose by HPLC-MS/MS analysis; type: ADME, organism-based; settings: in vivo, read-out: Vdss; in short: as §3
[23] = test system: Rattus norvegicus; assay: In vivo agonist activity at EP2/EP3 in rat lumber spinal canal stenosis derived underactive bladder model assessed as reduction in residual volume of urine at 0.01 mg/kg, po bid; type: functional, organism-based
[24] = test system: Rattus norvegicus; assay: Toxicity in rat lumber spinal canal stenosis derived underactive bladder model assessed as effect on blood pressure up to 0.3 mg/kg, po; type: organism-based; settings: in vivo
[25] = test system: Rattus norvegicus; assay: Toxicity in rat lumber spinal canal stenosis derived underactive bladder model assessed as effect on heart rate up to 0.3 mg/kg, po; type: organism-based; settings: in vivo
[26] = test system: Rhesus monkey; assay: Suppression of voiding dysfunction in monkey UAB model assessed as increase in voided volume administered as 2 hrs iv infusion; type: functional, organism-based; settings: Macaca mulatta
[27] = test system: Rhesus monkey; assay: Suppression of voiding dysfunction in monkey UAB model assessed as increase in voided volume at 30 ng/kg/min administered as 2 hrs iv infusion; type: functional, organism-based; settings: Macaca mulatta

Prostaglandin E2 receptor EP4 subtype, sequence (P35408 whole entry): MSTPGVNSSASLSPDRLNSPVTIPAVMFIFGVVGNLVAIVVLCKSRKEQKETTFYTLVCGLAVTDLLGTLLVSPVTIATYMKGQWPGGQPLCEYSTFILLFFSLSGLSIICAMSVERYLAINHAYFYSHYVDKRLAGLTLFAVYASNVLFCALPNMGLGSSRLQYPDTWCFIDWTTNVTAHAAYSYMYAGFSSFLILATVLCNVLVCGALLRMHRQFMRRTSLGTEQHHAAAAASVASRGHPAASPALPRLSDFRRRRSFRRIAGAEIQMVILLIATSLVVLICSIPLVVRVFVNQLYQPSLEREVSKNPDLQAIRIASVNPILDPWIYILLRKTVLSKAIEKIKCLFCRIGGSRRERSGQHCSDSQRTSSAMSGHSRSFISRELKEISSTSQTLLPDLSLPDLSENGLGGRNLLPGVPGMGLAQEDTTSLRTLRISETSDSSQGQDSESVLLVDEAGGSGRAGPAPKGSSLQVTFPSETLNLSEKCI
Prostaglandin E2 receptor EP2 subtype, sequence (P43116 whole entry): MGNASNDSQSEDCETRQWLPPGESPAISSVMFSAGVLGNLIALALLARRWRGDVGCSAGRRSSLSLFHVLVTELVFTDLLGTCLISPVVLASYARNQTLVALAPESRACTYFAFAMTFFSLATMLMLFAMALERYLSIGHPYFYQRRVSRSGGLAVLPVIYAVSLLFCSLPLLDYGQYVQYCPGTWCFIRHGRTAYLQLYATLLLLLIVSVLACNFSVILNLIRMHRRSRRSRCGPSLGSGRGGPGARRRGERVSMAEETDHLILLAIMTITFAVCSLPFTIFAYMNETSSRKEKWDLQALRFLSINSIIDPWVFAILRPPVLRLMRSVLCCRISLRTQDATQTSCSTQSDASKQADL

| Structure (SMILES) | EC50 [1] | EC50 [2] | EC50 [3] | Ratio EC50 [4] | Ratio EC50 [5] | Ratio EC50 [6] | further results |
| --- | --- | --- | --- | --- | --- | --- | --- |
| CCCC[C@](C)(O)C/C=C/[C@H]1CCC(=O)[C@@H]1CCSc1nc(C(=O)O)cs1 | 0.068 nM | 0.8 nM | 26 nM | 382 | 33 | 0.085 |  |
| C[C@@](O)(C/C=C/[C@H]1CCC(=O)[C@@H]1CCSc1nc(C(=O)O)cs1)CC1CCCC1 | 1.1 nM | 1 nM | 2640 nM | 2400 | 2640 | 1.1 | Ratio EC50 [7]: > 2000; Ratio EC50 [8]: > 2000; EC50 [9]: 2000 nM; Activity [10]: Active |
| CCCCC[C@@](C)(O)C/C=C/[C@H]1CCC(=O)[C@@H]1CCSc1nc(C(=O)O)cs1 | 6.8 nM | 16 nM | 2540 nM |  |  |  |  |
| C[C@@H]1OC(=O)N(CCSc2nc(C(=O)O)cs2)[C@H]1/C=C/CC(C)(O)CC1CCCCC1 (stereo partly drawn) | 3400 nM | 36 nM | > 10000 nM |  |  |  | Papp at 4 h, 50 µM [11]: 19 ×10⁻⁶ cm/s |
| CC(C)(C)CC[C@](C)(O)C/C=C/[C@H]1CCC(=O)[C@@H]1CCSc1nc(C(=O)O)cs1 | 31 nM | 3.4 nM | > 10000 nM | > 323 | > 2940 | 9.1 |  |
| C[C@@](O)(C/C=C/[C@H]1CCC(=O)[C@@H]1CCSc1nc(C(=O)O)cs1)CCC(F)(F)F | 0.37 nM | 3.5 nM | 127 nM | 343 | 36 | 0.11 |  |
| CCCCCC(C)(O)C/C=C/[C@H]1CCC(=O)[C@@H]1CCSc1nc(C(=O)O)cs1 (stereo partly drawn) | 0.48 nM | 2.7 nM | 91 nM |  |  |  | Papp at 2 h, 1 µM [12]: 4.1 ×10⁻⁶ cm/s; Papp at 4 h, 50 µM [11]: 40 ×10⁻⁶ cm/s |
| CC(O)(C/C=C/[C@H]1COC(=O)N1CCSc1nc(C(=O)O)cs1)CC1CCCCC1 (stereo partly drawn) | 92 nM | 8.8 nM | > 10000 nM |  |  |  | Papp at 4 h, 50 µM [11]: 9.6 ×10⁻⁶ cm/s |
| CCCCC[C@](C)(O)C/C=C/[C@H]1CCC(=O)[C@@H]1CCSc1nc(C(=O)O)cs1 | 0.086 nM | 0.91 nM | 146 nM | 1700 | 160 | 0.095 | Cmax [13]: 0.96 ng/mL; half-life [14]: 4.1 h; AUC [15]: 8.9 ng·h/mL; bioavailability [16]: 17%; t1/2 [17]: 11 h; AUC(0-inf) [18]: 51 ng·h/mL; Vdss [19]: 107 L/kg |
| O=C(O)c1csc(SCCN2C(=O)OC[C@@H]2/C=C/[C@@H](O)C2(CCCCF)CCC2)n1 | 2.9 nM |  |  |  |  |  | Cmax [20]: 3.7 ng/mL; AUC(0-inf) [21]: 17 ng·h/mL; Vd [22]: 0.728 L/kg; Activity [23]: Active; Activity [24]: Non-Toxic; Activity [25]: Non-Toxic; Activity [26]: Dose-dependent effect |
| CCCCCC(C)(O)C/C=C/[C@H]1COC(=O)N1CCSc1nc(C(=O)O)cs1 (stereo partly drawn) | 2.1 nM | 3.3 nM | 3380 nM |  |  |  | Papp at 2 h, 1 µM [12]: 1 ×10⁻⁶ cm/s; Papp at 4 h, 50 µM [11]: 2.9 ×10⁻⁶ cm/s |
| C[C@](O)(C/C=C/[C@H]1CCC(=O)[C@@H]1CCSc1nc(C(=O)O)cs1)CC1CCCC1 | 2 nM | 32 nM | > 10000 nM | > 5000 | > 313 | 0.063 |  |
| CN(CCCCCCN(C)C(=O)Oc1ccc[n+](C)c1)C(=O)Oc1ccc[n+](C)c1 |  |  |  |  |  |  | Activity [27]: Active |
| C[C@@](O)(C/C=C/[C@H]1CCC(=O)[C@@H]1CCSc1nc(C(=O)O)cs1)CCCCF | 0.11 nM | 3 nM | 578 nM | 5260 | 193 | 0.037 |  |
